Assay results from ChEMBL document CHEMBL3797075 (Bioorg Med Chem, 2016).
Activity calls are given as the source filed them. The calls are words filed in the database; no cut-off is given here.

How the values were obtained:
[1] = biological target: T1, Steryl-sulfatase (Homo sapiens) (UniProt P08842); experiment: Inhibition of steroid sulfatase (unknown origin) at 10 uM
T1 sequence (whole entry): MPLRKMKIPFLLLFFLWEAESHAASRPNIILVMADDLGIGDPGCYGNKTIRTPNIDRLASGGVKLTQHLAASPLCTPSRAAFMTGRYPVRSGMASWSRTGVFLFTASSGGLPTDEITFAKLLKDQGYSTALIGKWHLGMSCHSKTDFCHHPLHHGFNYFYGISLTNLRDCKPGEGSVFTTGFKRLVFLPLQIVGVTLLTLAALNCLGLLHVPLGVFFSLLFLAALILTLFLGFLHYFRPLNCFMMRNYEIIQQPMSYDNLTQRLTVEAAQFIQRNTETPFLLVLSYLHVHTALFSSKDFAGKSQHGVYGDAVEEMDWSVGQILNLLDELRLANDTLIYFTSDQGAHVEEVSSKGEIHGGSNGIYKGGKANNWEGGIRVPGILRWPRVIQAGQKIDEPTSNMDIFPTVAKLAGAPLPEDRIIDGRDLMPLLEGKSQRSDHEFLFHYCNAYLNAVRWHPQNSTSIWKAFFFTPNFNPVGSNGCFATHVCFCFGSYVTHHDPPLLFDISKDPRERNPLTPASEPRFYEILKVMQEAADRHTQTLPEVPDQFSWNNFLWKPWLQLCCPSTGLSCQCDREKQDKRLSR
In short: (§1)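 STS source was lysate of human JEG-3 choriocarcinoma cells at 125 µg protein/mL. Substrate was [³H]E₁S adjusted to 20 µM with unlabelled E₁S. Inhibitor was added at a single 10 µM or at 0.5–20 µM, incubated for 1 h. Product was extracted into toluene, with [4-¹⁴C]E₁ correcting for losses. Values are % inhibition, triplicate mean.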

[2] = biological target: T1, Steryl-sulfatase (Homo sapiens); experiment: Inhibition of steroid sulfatase (unknown origin); in short: as §1
[3] = biological target: T1, Steryl-sulfatase (Homo sapiens); experiment: Inhibition of steroid sulfatase (unknown origin) at 20 uM; in short: as §1
[4] = biological target: T1, Steryl-sulfatase (Homo sapiens); experiment: (§2) Inhibition of steroid sulfatase in human JEG-3 cells assessed as […]Estrone formation using [3H]E1S as substrate; assay type: cell-based
In short: (§3)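 Intact JEG-3 monolayers were incubated for 20 h at 37 °C in serum-free EMEM with [³H]E₁S (5 pmol, 60 Ci/mmol), with or without inhibitor. Estrone was separated from E₁S by toluene partition, with [¹⁴C]estrone correcting for recovery. Counts were read by scintillation, and hydrolysed E₁S mass was derived from ³H counts and substrate specific activity. Values are triplicate means.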

[5] = biological target: T2, Steryl-sulfatase (Homo sapiens, UniProt P08842); experiment: as §2; assay type: cell-based; in short: as §3
T2 sequence (P08842 whole entry): T1 sequence (whole entry)

[6] = biological target: T1, Steryl-sulfatase (Homo sapiens); experiment: Inhibition of steroid sulfatase in human JEG-3 cells assessed as […]Estrone formation using [3H]E1S as substrate at 10 uM; assay type: cell-based; in short: as §3
[7] = biological target: T1, Steryl-sulfatase (Homo sapiens); experiment: Inhibition of steroid sulfatase in human JEG-3 cells assessed as […]Estrone formation using [3H]E1S as substrate at 20 uM; assay type: cell-based; in short: as §3

Compound	inhibition [1]	other results
Cc1ccc(S(=O)(=O)Oc2ccc(NC(=O)C3CCCCC3)cc2)cc1	Active	–
Cc1ccc(S(=O)(=O)Oc2ccc(NC(=O)C3CCCC3)cc2)cc1	Active	–
CN(C)S(=O)(=O)Oc1ccc(NC(=O)C2CCCCC2)cc1	Active	–

Continued, in another order:

inhibition [1]	Compound	other results
Active	CNS(=O)(=O)Oc1ccc(NC(=O)C2CCCC2)cc1	–
Active	CCS(=O)(=O)Oc1ccc(NC(=O)C2CCCCC2)cc1	–
55.7%	NS(=O)(=O)Oc1ccc(NC(=O)C2CCCCC2)cc1	inhibition [2]: Dose-dependent effect; inhibition [3]: 72%; inhibition [4]: Dose-dependent effect; IC50 [5]: 0.421 µM; inhibition [6]: 86.1%; inhibition [7]: 93.9%
Active	CNS(=O)(=O)Oc1ccc(NC(=O)C2CCCCC2)cc1	–
